# From ChEMBL document CHEMBL3400140, “Design, synthesis, and structure-activity relationships of 1-ethylpyrazole-3-carboxamide compounds as novel hypoxia-inducible factor (HIF)-1 inhibitors” (Bioorg Med Chem, 2015)
# The source made the active and inactive calls. The calls are words filed in the database; no cut-off is given here.
# Tests used:
# [1] = target: T1, Hypoxia inducible factors; HIF-1-alpha, HIF-2-alpha (Homo sapiens, UniProt Q16665+Q99814); assay: Inhibition of HIF1 in human HT1080 cells transfected with 5xHRE/pGL3/VEGF/E1b reporter plasmid pre-incubated for 1 hr followed by incubation under hypoxia conditions for 24 hrs by HRE-driven luciferase reporter gene assay; format: cell-based; details: for IC50: ht-1080
# [2] = Inhibition of cell proliferation of human HT1080 cells after 72 hrs by WST-8 dye based cell counting assay; format: functional; details: HT-1080, 72 h
# How it was run: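 HT1080 cells seeded at 1.0 × 10³/well and kept under hypoxia (1% O₂); growth read 72 h after compound addition with WST-8 reagent, absorbance at 450 nm.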
# [3] = target: T1, Hypoxia inducible factors; HIF-1-alpha, HIF-2-alpha; assay: Inhibition of HIF1-mediated carbonic anhydrase 9 gene expression in human HT1080 cells at 100 uM after 16 hrs by real time PCR method; format: cell-based; details: HT-1080
# How it was run: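 HT1080 cells exposed to compounds at 100 µM for 16 h; CAIX mRNA measured by quantitative PCR normalized to 18S rRNA, expressed relative to the normoxic value.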
# HT-1080 [4] = assay: Inhibition of cell migration of scratched human HT1080 cells monolayers at 100 uM after 48 hrs by phase contrast microscopy based wound-healing assay; format: functional
# [5] = target: T1, Hypoxia inducible factors; HIF-1-alpha, HIF-2-alpha; assay: Inhibition of HIF1-mediated carbonic anhydrase 9 gene expression in human HT1080 cells at 1 to 100 uM after 4 hrs by real time PCR method; format: cell-based; details: HT-1080
# How it was run: (§1)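 HT1080 cells treated 4 h with compound; mRNA of CAIX, HIF-1a and HIF-1b quantified by real-time PCR, normalized to 18S rRNA and expressed relative to DMSO-treated cells.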
# HT-1080 [6] = assay: Effect on HIF-1alpha gene expression in human HT1080 cells up to 100 uM after 4 hrs by real time PCR method; format: functional, cell-based; how it was run: as §1
# HT-1080 [7] = assay: Effect on HIF-1beta gene expression in human HT1080 cells up to 100 uM after 4 hrs by real time PCR method; format: functional, cell-based; how it was run: as §1
Compound,IC50 [1],IC50 [2],inhibition [3],inhibition (HT-1080 [4]),inhibition ([1]; HT-1080),inhibition [5],Activity (HT-1080 [6]),Activity (HT-1080 [7])
CCn1cc(NC(=O)c2ccc(Cn3nc(C)cc3C)o2)c(C(=O)N(C)C)n1,> 100 µM,75 µM,,,,,,
Cc1cc(C)n(Cc2ccc(C(=O)Nc3c[nH]nc3C(N)=O)o2)n1,71.6 µM,66.6 µM,,,,,,
CCn1cc(NC(=O)c2ccc(Cc3c(C)noc3C)o2)c(C(N)=O)n1,> 100 µM,> 100 µM,,,,,,
CCn1ncc(NC(=O)c2ccc(Cn3nc(C)cc3C)o2)c1C(N)=O,> 100 µM,> 100 µM,inactive,,,,,
CCn1cc(NC(=O)c2ccc(Cn3nc(C)c(Br)c3C)o2)c(C(N)=O)n1,8.1 µM,7 µM,Active,Active,,,,
CCn1cc(NC(=O)c2ccc(Cn3nc(C)c(Cl)c3C)o2)c(C(N)=O)n1,8.7 µM,7.4 µM,Active,Active,,,,
CCn1cc(NC(=O)c2cccc(Cn3nc(C)cc3C)c2)c(C(N)=O)n1,72 µM,50.2 µM,,,,,,
CCn1cc(NC(=O)c2ccc(Cn3nc(C)cc3C)o2)c(C(N)=O)n1,19.1 µM,15.1 µM,,Active,Dose-dependent effect,Dose-dependent effect,inactive,inactive
CCn1cc(NC(=O)c2ccc(Cn3cccn3)o2)c(C(N)=O)n1,81.8 µM,75.1 µM,,,,,,
Cc1cc(C)n(Cc2ccc(C(=O)Nc3cnn4c3C(=O)NCC4)o2)n1,> 100 µM,> 100 µM,,,,,,
CCn1cc(NC(=O)c2ccc(Cn3nc(C)cc3C)o2)c(C(=O)NC)n1,19.4 µM,18.1 µM,,,,,,
CCn1cc(NC(=O)c2ccc(Cn3nc(C)cc3C)s2)c(C(N)=O)n1,> 100 µM,> 100 µM,,,,,,
